Experimental data taken from ChEMBL document CHEMBL1122773 (1984).
≈ marks a conversion by molar mass, not a printed value.

Columns and labels:
Format in all cases: functional
Mus musculus [1] = experiment: In vivo antibacterial activity against Streptococcus pneumoniae I (UC 41) infected mice after sc administration
How it was run: (§1)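 Fresh drug solutions were given subcutaneously (0.2 mL) or by oral intubation (0.5 mL), per line. Dosing was immediately after infection, then daily for 4 consecutive days, with 3 further days of observation. CD50 was calculated by Spearman-Karber.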

Mus musculus [2] = experiment: (§2) In vivo antibacterial activity against Escherichia coli(UC 311) infected mice after oral administration; how it was run: as §1
Mus musculus [3] = experiment: In vivo antibacterial activity against Pasteurella multocida (UC no 264) infected mice after sc administration; how it was run: as §1
Mus musculus [4] = experiment: In vivo antibacterial activity against Staphylococcus aureus(UC 76) infected mice after oral administration; how it was run: as §1
Mus musculus [5] = experiment: In vivo antibacterial activity against Streptococcus pyogenes(UC 152) infected mice after oral administration; how it was run: as §1
Mus musculus [6] = experiment: In vivo antibacterial activity against Klebsiella pneumoniae (UC 58) infected mice after sc administration; how it was run: as §1
Mus musculus [7] = experiment: In vivo antibacterial activity against Proteus vulgaris (UC no 347) infected mice after sc administration; how it was run: as §1
Mus musculus [8] = experiment: (§3) In vivo antibacterial activity against Klebsiella pneumoniae(UC 58) infected mice after oral administration; how it was run: as §1
Mus musculus [9] = experiment: In vivo antibacterial activity against Streptococcus pneumoniae III(UC 3213) infected mice after oral administration; how it was run: as §1
Mus musculus [10] = experiment: In vivo antibacterial activity against Streptococcus pyogenes(UC 152) infected mice after sc administration; how it was run: as §1
Mus musculus [11] = experiment: (§4) In vivo antibacterial activity against Proteus vulgaris(UC 347) infected mice after oral administration; how it was run: as §1
Staphylococcus aureus [12] = experiment: In vitro antibacterial activity against the aerobic Staphylococcus aureus (Strain UC no.6687)
How it was run: (§5)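 Broth microdilution in brain/heart infusion broth with twofold drug dilutions. Inoculum was a standardized suspension giving 10⁵ viable cells/mL final. Plates were incubated 20 h at 37 °C. MIC (mcg/mL) = lowest concentration with no visible growth.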

Clostridium perfringens [13] = experiment: In vitro antibacterial activity against the anaerobic Clostridium perfringens (Strain UC no.247)
Streptococcus pneumoniae [14] = experiment: In vivo antibacterial activity against Streptococcus pneumoniae I(UC 41) infected mice after oral administration (value in parenthesis is 95% confidence interval); how it was run: as §1
Streptococcus pyogenes [15] = experiment: In vivo antibacterial activity against Streptococcus pyogenes(UC 152) infected mice after oral administration (value in parenthesis is 95% confidence interval); how it was run: as §1
[16] = test system: Parabacteroides distasonis; experiment: In vitro antibacterial activity against the anaerobic Bacteroides distasonis (Strain UC no.6518)
Eubacterium limosum = experiment: In vitro antibacterial activity against the anaerobic Eubacterium limosum(Strain UC no.6515)
How it was run: (§6)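 Agar dilution with serial twofold drug dilutions in Schaedler broth mixed into molten Wilkens-Chalgren agar. Strains grown 48 h on Schaedler agar, suspended to 0.5 McFarland, and 0.001 mL spotted by replicator. All steps done anaerobically. Incubation 48 h at 37 °C. MIC is the least drug inhibiting growth; a faint film or fewer than three colonies scored negative.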

Fusobacterium varium = experiment: In vitro antibacterial activity against the anaerobic Fusobacterium varium(Strain UC no.6052); how it was run: as §6
Clostridioides difficile [17] = experiment: In vitro antibacterial activity against the anaerobic Clostridium difficile (Strain UC no.6860); how it was run: as §6
Escherichia coli [18] = experiment: as §2; how it was run: as §1
Clostridium tertium = experiment: In vitro antibacterial activity against the anaerobic Clostridium tertium(Strain UC no.6508); how it was run: as §6
[19] = test system: Prevotella melaninogenica; experiment: In vitro antibacterial activity against the anaerobic Bacteroides melaninogenicus (Strain UC no.6326); how it was run: as §6
Eggerthella lenta = experiment: In vitro antibacterial activity against the anaerobic Eubacterium lentum(Strain UC no.6522); how it was run: as §6
Escherichia coli [20] = experiment: In vivo antibacterial activity against Escherichia coli(UC no 311) infected mice after sc administration; how it was run: as §1
Fusobacterium nucleatum [21] = experiment: In vitro antibacterial activity against the anaerobic Fusobacterium nucleatum (Strain UC no.6516); how it was run: as §6
Fusobacterium nucleatum [22] = experiment: In vitro antibacterial activity against the anaerobic Fusobacterium nucleatum (Strain UC no.6324); how it was run: as §6
Clostridioides difficile [23] = experiment: In vitro antibacterial activity against the anaerobic Clostridium difficile (Strain UC no.6857); how it was run: as §6
[24] = test system: Paraclostridium bifermentans; experiment: In vitro antibacterial activity against the anaerobic Clostridium bifermentans (Strain UC no.6507); how it was run: as §6
Staphylococcus aureus [25] = experiment: In vivo antibacterial activity against Staphylococcus aureus(UC 76) infected mice after oral administration (value in parenthesis is 95% confidence interval); how it was run: as §1
[26] = test system: Peptoniphilus asaccharolyticus; experiment: In vitro antibacterial activity against the anaerobic Peptococcus asaccharolyticus (Strain UC no.6214); how it was run: as §6
Bacteroides fragilis [27] = experiment: In vitro antibacterial activity against the anaerobic Bacteroides fragilis (Strain UC no.6864); how it was run: as §6
Bacteroides fragilis [28] = experiment: In vivo antibacterial activity against Bacteroides fragilis(UC no 6428) infected mice after sc administration
Streptococcus pyogenes [29] = experiment: In vivo antibacterial activity against Streptococcus pyogenes (UC no 152) infected mice after sc administration (value in parenthesis is 95% confidence interval); how it was run: as §1
Staphylococcus aureus [30] = experiment: In vitro antibacterial activity against the aerobic Staphylococcus aureus (Strain UC no.6685); how it was run: as §5
Clostridium botulinum = experiment: In vitro antibacterial activity against the anaerobic Clostridium botulinum A(Strain UC no.6506)
Clostridioides difficile [31] = experiment: In vitro antibacterial activity against the anaerobic Clostridium difficile (Strain UC no.6861); how it was run: as §6
[32] = test system: Paeniclostridium sordellii; experiment: In vitro antibacterial activity against the anaerobic Clostridium sordellii (Strain UC no.6505); conditions: Paraclostridium sordellii; how it was run: as §6
Bacteroides fragilis [33] = experiment: In vitro antibacterial activity against the anaerobic Bacteroides fragilis (Strain UC no.6513); how it was run: as §6
Clostridium perfringens [34] = experiment: In vitro antibacterial activity against the anaerobic Clostridium perfringens (Strain UC no.6509)
Enterococcus faecalis = experiment: In vitro antibacterial activity against the aerobic […] (Strain UC no.694); how it was run: as §5
Pasteurella multocida [35] = experiment: In vitro antibacterial activity against the aerobic Pasteurella multocida (Strain UC no.264); how it was run: as §5
[36] = test system: Peptostreptococcus anaerobius; experiment: In vitro antibacterial activity against the anaerobic Peptostreptococcus anaerobius(Strain UC no.6321); how it was run: as §6
Plasmodium berghei = experiment: In vivo activity against Plasmodium berghei in mice (Mus musculus) after subcutaneous dose (95% confidence interval)
Clostridium novyi = experiment: In vitro antibacterial activity against the anaerobic Clostridium novyi B(Strain UC no.6329); how it was run: as §6
Streptococcus pneumoniae [37] = experiment: In vivo antibacterial activity against Streptococcus pneumoniae I (UC no 41) infected mice after sc administration (value in parenthesis is 95% confidence interval); how it was run: as §1
Streptococcus pneumoniae [38] = experiment: In vivo antibacterial activity against Streptococcus pneumoniae III(UC 3213) infected mice after oral administration (value in parenthesis is 95% confidence interval); how it was run: as §1
Klebsiella pneumoniae = experiment: as §3; how it was run: as §1
Cutibacterium acnes = experiment: In vitro antibacterial activity against the anaerobic Propionibacterium acnes(Strain UC no.6564); how it was run: as §6
Pasteurella multocida [39] = experiment: In vivo antibacterial activity against Pasteurella multocida(UC no 264) infected mice after sc administration; how it was run: as §1
Streptococcus pneumoniae [40] = experiment: In vivo antibacterial activity against Streptococcus pneumoniae III (UC no 3213) infected mice after sc administration (value in parenthesis is 95% confidence interval); how it was run: as §1
Proteus vulgaris = experiment: as §4; how it was run: as §1

Structure (SMILES): CCC[C@@H]1C[C@@H](C(=O)N[C@@H]([C@H]2O[C@H](SC)[C@H](O)[C@@H](O)[C@H]2O)[C@H](C)Cl)N(C)C1 [CLINDAMYCIN]
- CD50 (Mus musculus [1]): 40 mg/kg
- CD50 (Mus musculus [2]): >400 mg/kg
- CD50 (Mus musculus [3]): >160 mg/kg
- CD50 (Mus musculus [4]): 12.3 mg/kg
- CD50 (Mus musculus [5]): 12.3 mg/kg
- CD50 (Mus musculus [6]): >320 mg/kg
- CD50 (Mus musculus [7]): >160 mg/kg
- CD50 (Mus musculus [8]): >400 mg/kg
- CD50 (Mus musculus [9]): 37.9 mg/kg
- CD50 (Mus musculus [10]): 2.3 mg/kg
- CD50 (Mus musculus [11]): >400 mg/kg

Structure (SMILES): CC[C@@H]1CCN[C@H](C(=O)N[C@@H]([C@H]2O[C@H](SC)[C@H](O)[C@@H](O)[C@H]2O)[C@H](C)Cl)C1 [PIRLIMYCIN]
- MIC (Staphylococcus aureus [12]): 0.2 µg/mL (≈ 0.487 µM)
- MIC (Clostridium perfringens [13]): 0.12 µg/mL (≈ 0.292 µM)
- CD50 (Streptococcus pneumoniae [14]): 20.3 mg/kg
- CD50 (Streptococcus pyogenes [15]): 2.9 mg/kg
- MIC [16]: < 0.03 µg/mL
- MIC (Eubacterium limosum): 2 µg/mL (≈ 4.87 µM)
- MIC (Fusobacterium varium): 3.9 µg/mL (≈ 9.49 µM)
- MIC (Clostridioides difficile [17]): 500 µg/mL (≈ 1220 µM)
- CD50 (Escherichia coli [18]): >400 mg/kg
- MIC (Clostridium tertium): 7.8 µg/mL (≈ 19 µM)
- MIC [19]: 0.06 µg/mL (≈ 0.146 µM)
- MIC (Eggerthella lenta): 1 µg/mL (≈ 2.43 µM)
- CD50 (Escherichia coli [20]): >160 mg/kg
- MIC (Fusobacterium nucleatum [21]): 0.12 µg/mL (≈ 0.292 µM)
- MIC (Fusobacterium nucleatum [22]): 0.06 µg/mL (≈ 0.146 µM)
- MIC (Clostridioides difficile [23]): 125 µg/mL (≈ 304 µM)
- MIC [24]: 0.06 µg/mL (≈ 0.146 µM)
- CD50 (Staphylococcus aureus [25]): 2.9 mg/kg
- MIC [26]: 0.25 µg/mL (≈ 0.608 µM)
- MIC (Bacteroides fragilis [27]): 2 µg/mL (≈ 4.87 µM)
- CD50 (Bacteroides fragilis [28]): <6.25 mg/kg
- CD50 (Streptococcus pyogenes [29]): 0.25 mg/kg
- MIC (Staphylococcus aureus [30]): > 25 µg/mL
- MIC (Clostridium botulinum): < 0.03 µg/mL
- MIC (Clostridioides difficile [31]): 2 µg/mL (≈ 4.87 µM)
- MIC [32]: 0.5 µg/mL (≈ 1.22 µM)
- MIC (Bacteroides fragilis [33]): 0.12 µg/mL (≈ 0.292 µM)
- MIC (Clostridium perfringens [34]): 0.12 µg/mL (≈ 0.292 µM)
- MIC (Enterococcus faecalis): 6.25 µg/mL (≈ 15.2 µM)
- MIC (Pasteurella multocida [35]): 62.5 µg/mL (≈ 152 µM)
- MIC [36]: 0.12 µg/mL (≈ 0.292 µM)
- CD50 (Plasmodium berghei): 16 mg/kg
- MIC (Clostridium novyi): 0.12 µg/mL (≈ 0.292 µM)
- CD50 (Streptococcus pneumoniae [37]): 1.7 mg/kg
- CD50 (Streptococcus pneumoniae [38]): 17.7 mg/kg
- CD50 (Klebsiella pneumoniae): >400 mg/kg
- MIC (Cutibacterium acnes): 0.12 µg/mL (≈ 0.292 µM)
- CD50 (Pasteurella multocida [39]): >160 mg/kg
- CD50 (Streptococcus pneumoniae [40]): 2.7 mg/kg
- CD50 (Proteus vulgaris): >400 mg/kg
